Assay outcomes as filed in PubChem BioAssay.
In the library only some 8.4% were active in any assay of this set; here they are far more common.
PostGolgi ctrl: growth inhibition of yeast control strain, primary screen, counter-screen for post-Golgi transport modulator project; inhibition, % at 10 µM; efflux-deficient yeast background strain, growth absorbance A615, 16 h; 98,000 compounds, 5% hits; AID 738, 2007
PostGolgi yeast: phenotypic screen on post-Golgi transport, primary screen; post-Golgi transport phenotypic cell assay; inhibition, % at 10 µM; 98,000 compounds, 0.9% hits;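 also: yeast cells grown in 1536-well plates; yeast grown about 18 h at 30C before absorbance read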
Ecoli WT expand: growth inhibitors of wild-type E. coli, primary screen, strain BW25113, expanded library, OD600; OD600 absorbance; 98,000 compounds, 0.15% hits; AID 710, 2007; growth inhibition, % at 100 µM;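 active = growth inhibition above about 50% at one test dose, limit read from the data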;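 also: growth measured after 20 h incubation at 37 °C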
Cav32 inh: Cav3.2 calcium influx blockers – cell-based, Fluo-4 calcium fluorescence, FDSS, MLSMR library, primary screen. Voltage-dependent T-type calcium channel subunit alpha-1H (Homo sapiens), O95180. Cav3.2-expressing cells; hits give low values. B-score at 10 µM. 100,000 compounds, 4% hits;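 active = single-dose well whose peak fluorescence ratio is a statistical outlier from its plate by either plate-standardised score or position-corrected B-score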
Ecoli tolC: growth inhibitors of E. coli tolC mutant, primary screen, strain BW25113 ΔtolC::kan, 384-well. 65,000 compounds, 2.2% hits. OD615. growth inhibition, % at 10 µM (by protocol);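 active = growth inhibition at or above a cutoff equal to the mean over every tested compound plus 3 SD, cut at about 60% in these data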;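 also: growth measured after 20 h incubation at 37 °C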
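Assay system: tolC-deleted E. coli BW25113. Medium: kanamycin-containing LB broth (50 µg/mL). Dosing: 10 µM final, single dose. Timing: bacterial growth with compound for 20 h at 37 °C. Detection: A615 absorbance measurement. Read-out basis: growth inhibition in percent.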
Hits are given with their value. Rule as the data show it, unless noted: active = inhibition above about 30%; inactive = the rest.

For Cc1cc(-n2ccc(=O)[nH]c2=O)nc(-c2ccccc2)n1 the results were PostGolgi ctrl 31, PostGolgi yeast inactive, Ecoli WT expand inactive, Cav32 inh inactive and Ecoli tolC inactive.
`Cc1nnc2ccc(N3CCC(C(N)=O)(N4CCCCC4)CC3)nn12` gave Ecoli tolC inactive.
Cc1ccccc1N1CCN(Cc2c(C#N)c3ccccc3n2C)CC1 was read as PostGolgi ctrl inactive, PostGolgi yeast inactive, Ecoli WT expand inactive, Cav32 inh inactive and Ecoli tolC inactive.
For COc1ccc(C)cc1NC(=O)CN1CCN(S(=O)(=O)c2ccc(C(C)C)cc2)CC1 the results were PostGolgi ctrl inactive, PostGolgi yeast inactive, Ecoli WT expand inactive, Cav32 inh inactive and Ecoli tolC inactive.
Screening CC(=O)Nc1ccc(S(=O)(=O)n2nc(C)cc2C)cc1 returned PostGolgi ctrl inactive, PostGolgi yeast inactive, Ecoli WT expand inactive, Cav32 inh inactive and Ecoli tolC inactive.
CCOC(=O)CN1C(=O)C(O)(CC(=O)c2ccco2)c2ccccc21 (configuration not stated) was read as PostGolgi ctrl inactive, PostGolgi yeast inactive, Ecoli WT expand inactive, Cav32 inh inactive and Ecoli tolC inactive.
`O=C(Nc1ccc(Cn2cccn2)cc1)c1ccc(COc2cccc(Br)c2)cc1` gave PostGolgi ctrl inactive, PostGolgi yeast inactive, Ecoli WT expand inactive and Cav32 inh -4.7.
For CCCCNc1nc(N(C)c2ccccc2)nc(-n2ccnc2)n1 the results were PostGolgi ctrl 69, PostGolgi yeast 96, Ecoli WT expand inactive, Cav32 inh inactive and Ecoli tolC inactive.
For CC(C)N(C(=O)CSc1nnnn1C1CCCC1)C(C)C the results were PostGolgi ctrl inactive, PostGolgi yeast inactive, Ecoli WT expand inactive, Cav32 inh -3.7 and Ecoli tolC inactive.
c1csc(C2Nc3cccc4cccc(c34)N2)c1 was read as PostGolgi ctrl 32, PostGolgi yeast inactive, Ecoli WT expand inactive and Cav32 inh inactive.
`CCN1CCN(c2nc(-c3ccncc3)nc3ccccc23)CC1` gave PostGolgi ctrl inactive, PostGolgi yeast inactive and Ecoli WT expand inactive.
`COc1ccc2c3c(cccc13)NN=C2C` gave Ecoli tolC inactive.
O=C(NC12CC3CC(CC(C3)C1)C2)c1ccc(COc2ccc(Cl)cc2[N+](=O)[O-])o1 was read as PostGolgi ctrl 51, PostGolgi yeast inactive, Ecoli WT expand inactive and Cav32 inh inactive.
O=C(NCc1ccc2c(c1)OCO2)c1cccc(S(=O)(=O)N2CCCCC2)c1 was read as PostGolgi ctrl 31, PostGolgi yeast inactive, Ecoli WT expand inactive, Cav32 inh inactive and Ecoli tolC inactive.
Screening Cc1noc(C)c1COC(=O)c1cc(C)n(-c2ccccc2)c1C returned PostGolgi ctrl inactive, PostGolgi yeast inactive, Ecoli WT expand inactive, Cav32 inh -4.9 and Ecoli tolC 93.
`CCCNS(=O)(=O)c1ccc(OCC(=O)NCCC2=CCCCC2)cc1` gave PostGolgi ctrl inactive, PostGolgi yeast inactive, Ecoli WT expand inactive and Cav32 inh inactive.
`COCCCNC(=O)c1cc2c(=O)n(C)c3ccccc3c2n1C` gave PostGolgi ctrl 39, PostGolgi yeast inactive, Ecoli WT expand inactive, Cav32 inh inactive and Ecoli tolC inactive.
O=C(Nc1ccc(Cl)c(C(F)(F)F)c1)[C@@H]1CC=C[C@@H]2CCN(Cc3ccc(Cl)c(Cl)c3)C(=O)[C@@H]21 was read as Cav32 inh inactive.
For Cn1cccc1Cc1nnc(SCC(=O)Nc2ccccc2)n1-c1ccc(F)cc1 the results were PostGolgi ctrl inactive, PostGolgi yeast inactive, Ecoli WT expand inactive, Cav32 inh -7.7 and Ecoli tolC inactive.
O=C(c1cc2sccc2n1Cc1ccccc1)N1CCCc2ccccc21 was read as PostGolgi ctrl inactive, PostGolgi yeast inactive, Ecoli WT expand inactive and Cav32 inh -6.8.
`CC(CC1C(C#N)=C(N)SC(N)=C1C#N)c1ccccc1` (configuration not stated) gave PostGolgi ctrl inactive, PostGolgi yeast inactive, Ecoli WT expand inactive and Ecoli tolC inactive.
CCOc1ccccc1NC(=O)C1CCCN(S(=O)(=O)c2ccc(OC)c(C)c2)C1 (configuration not stated) was read as PostGolgi ctrl 31, PostGolgi yeast inactive, Ecoli WT expand inactive, Cav32 inh -4.6 and Ecoli tolC inactive.
`Cc1ccc(NC(=O)c2ccc(OC(=O)c3cc4ccccc4o3)cc2)cc1` gave PostGolgi ctrl inactive, PostGolgi yeast inactive, Ecoli WT expand inactive and Cav32 inh inactive.
For CCOC(=O)Cc1csc(NC(=O)CSc2ncnc3c2cnn3-c2ccccc2Cl)n1 the results were PostGolgi ctrl inactive, PostGolgi yeast inactive, Ecoli WT expand inactive, Cav32 inh -6.2 and Ecoli tolC inactive.
For CC(=O)Nc1ccc(-c2nnc(SCC(=O)NCc3ccco3)n2C)cc1 the results were PostGolgi ctrl 33, PostGolgi yeast inactive, Ecoli WT expand inactive and Cav32 inh inactive.
`N#CCSc1nnc(COc2cccc3ccccc23)n1-c1cccc(Cl)c1` gave PostGolgi ctrl 54, PostGolgi yeast inactive, Ecoli WT expand inactive, Cav32 inh inactive and Ecoli tolC inactive.
For Cc1ccc(NC(=O)CSCC(=O)N2c3ccccc3CCc3ccccc32)cc1 the results were PostGolgi ctrl inactive, PostGolgi yeast inactive, Ecoli WT expand inactive and Cav32 inh -4.9.
COc1ccc(-n2c(C)c3c(OC)cccc(=O)c3c2C)cc1 was read as PostGolgi ctrl 34, PostGolgi yeast inactive and Ecoli WT expand inactive.
For COCC(C)n1c(C)cc(C(=O)COC(=O)c2nc3nc(C)cc(C)n3n2)c1C (configuration not stated) the results were PostGolgi ctrl 33.0, PostGolgi yeast inactive, Ecoli WT expand inactive, Cav32 inh inactive and Ecoli tolC inactive.
Screening CC1=C(C(=O)OCC(C)C)C(c2ccc(F)cc2)NC(=O)N1 (configuration not stated) returned PostGolgi ctrl 33, PostGolgi yeast inactive, Ecoli WT expand inactive, Cav32 inh inactive and Ecoli tolC inactive.
CC(NC(=O)CC12CC3CC(CC(C3)C1)C2)C(=O)O (configuration not stated) was read as PostGolgi ctrl inactive, PostGolgi yeast inactive, Ecoli WT expand inactive, Cav32 inh -3.5 and Ecoli tolC inactive.
For CS(=O)(=O)NCCOc1ccc(S(=O)(=O)N2CCCc3ccccc32)cc1 the results were PostGolgi ctrl inactive, PostGolgi yeast inactive, Ecoli WT expand inactive, Cav32 inh inactive and Ecoli tolC inactive.
For COc1cc(-c2nc3n(n2)C(c2cccc(OC)c2OC)C2=C(CCCC2=O)N3)cc(OC)c1OC (configuration not stated) the results were PostGolgi ctrl inactive, PostGolgi yeast inactive, Ecoli WT expand inactive, Cav32 inh inactive and Ecoli tolC inactive.
For CC(=O)N1CCC(N(C(=O)Nc2ccc(F)cc2)C2CCCC2)CC1 the results were PostGolgi ctrl inactive, PostGolgi yeast inactive, Ecoli WT expand inactive and Cav32 inh inactive.
